The results in this text go back to ChEMBL document CHEMBL2417481, “Regioselective synthesis of 6-substituted-2-amino-5-bromo-4(3H)-pyrimidinones and evaluation of their antiviral activity” (Eur J Med Chem, 2013).

The experiment has as its system Vaccinia virus. Description: Antiviral activity against Vaccinia virus Lederle infected in human HEL cells assessed as reduction in virus-induced cytopathogenicity. It counts as functional, organism-based. The note with it: Orthopoxvirus vaccinia. An outline of the steps:
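Confluent cell monolayers (Vero, HeLa, HEL or MDCK, as named in each line) were infected with 100 CCID50 of virus while exposed to a range of compound concentrations. Cytopathicity was scored once it was complete in untreated infected controls.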
Background: Protection from cytopathic effect is a common read-out in antiviral testing.
As usually defined, the EC50 is the concentration giving half of the maximal effect. Consider `CCCc1nc(N)[nH]c(=O)c1Br`, for which the EC50 is more than 100 µM.

Take `CCCCc1nc(N)[nH]c(=O)c1Br`: the EC50 was more than 100 µM. The same measure for `CCCCCc1nc(N)[nH]c(=O)c1Br`: more than 100 µM. In the case of `Nc1nc(CCc2ccccc2)c(Br)c(=O)[nH]1`, the EC50 was more than 100 µM. The same measure for `CC(C)(O)Cc1nc(N)[nH]c(=O)c1Br`: more than 100 µM; for `Nc1nc(CC(O)c2ccc(Cl)cc2)c(Br)c(=O)[nH]1` (stereo not given): more than 100 µM; for `Nc1nc(CC(O)c2ccccc2C(F)(F)F)c(Br)c(=O)[nH]1` (stereo not given): more than 100 µM.

On to `Cc1cc(C)c(/C=C/c2nc(N)[nH]c(=O)c2Br)c(C)c1`, for which the EC50 was more than 20 µM.

For `COc1ccc(/C=C/c2nc(N)[nH]c(=O)c2Br)cc1OC`, the EC50 was more than 100 µM.

Consider `Nc1nc2c(ncn2COCCO)c(=O)[nH]1` [ACYCLOVIR], for which the EC50 is more than 250 µM.
